Experimental data published in paper PMC9298202 (Chemmedchem, 2021).
Like-named read-outs stand apart in the source and are kept apart here.

Columns and labels:
J774.2 macrophages = experiment: Cytotoxicity in J774.2 macrophages; assay type: cell-based; details: read-out: Toxicity in macrophages IC50
[1] = tested on: Leishmania donovani promastigote forms; experiment: In vitro activity on promastigote; assay type: cell-based; details: for IC50: Leishmania donovani, read-out: Activity IC50 Promastigote forms; for Selectivity index Promastigote forms: L. donovani, IC50 macrophages toxicity/IC50 activity
Outline: (§1)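 Extracellular promastigotes were tested at 1, 10, 25 and 200 µM, and IC50 was derived by linear regression from Kc values, averaging four determinations.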

[2] = tested on: Leishmania infantum promastigote forms; experiment: In vitro activity on promastigote; assay type: cell-based; details: for IC50: Leishmania infantum, read-out: Activity IC50 Promastigote forms; for Selectivity index Promastigote forms: L. infantum, IC50 macrophages toxicity/IC50 activity
[3] = tested on: Leishmania braziliensis promastigote forms; experiment: In vitro activity on promastigote; assay type: cell-based; details: for IC50: Leishmania braziliensis, read-out: Activity IC50 Promastigote forms; for Selectivity index Promastigote forms: L. braziliensis, IC50 macrophages toxicity/IC50 activity
Outline: as §1

Vero cells = experiment: Cytotoxicity in Vero cells; assay type: cell-based; details: read-out: Vero cells toxicity IC50
Outline: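 Vero cells were grown in RPMI + 10% inactivated FBS at 37 °C in humidified 5% CO2. They were resuspended at 1×10^5 cells/mL, cultured 2 days, then given fresh medium with test compound for 72 h. Viability was read by flow cytometry. IC50 was derived by linear regression from Kc values; results average four determinations.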

[4] = tested on: Trypanosoma cruzi SN3 epimastigote forms; experiment: Epimastigote assay, T. cruzi SN3; assay type: cell-based; details: for Selectivity index Epimastigote forms: T. cruzi SN3, IC50 Vero cell toxicity/IC50 activity; for IC50: Trypanosoma cruzi, read-out: Activity IC50 Epimastigote forms
Outline: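 SN3 epimastigotes (Rhodnius prolixus isolate, Colombia) were grown at 28 °C in Grace's Insect Medium + 10% inactivated FBS. Exponential-phase cells were plated at 5×10^4 parasites/well with test compound in MTL medium at 100, 50, 25, 12,5 and 6,25 µM. Counts after 72 h used a Neubauer chamber. IC50 came from linear regression of Kc values; SI = Vero IC50/epimastigote IC50.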

[5] = tested on: Leishmania braziliensis amastigote forms; experiment: In vitro activity on amastigote; assay type: cell-based; details: for Selectivity index Amastigote forms: L. braziliensis, IC50 macrophages toxicity/IC50 activity; for IC50: Leishmania braziliensis, read-out: Activity IC50 Amastigote forms
Outline: (§2)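 J774.2 macrophages were infected with promastigotes, which became intracellular amastigotes within 1 day; test compounds were then added. IC50 came from linear regression of Kc values at 1, 10, 25 and 200 µM, averaging four determinations.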

[6] = tested on: Fe-SOD in L. infantum promastigotes; experiment: Fe-SOD inhibition, L. infantum; assay type: biochemical, Leishmania infantum; details: extent reached in the tested concentration range (Figure 6)
Outline: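 Promastigotes or T. cruzi epimastigotes were grown in MTL (HBSS + 10% heat-inactivated FBS) at 26 °C to ~1×10^7/mL. Log-phase cells were pelleted and held 24 h at 27 °C to excrete SOD. Filtered supernatant was fractionated with 35% then 85% ammonium sulphate and desalted on Sephadex G-25. Activity was measured as NBT reduction (methionine, riboflavin, Triton X-100) at 560 nm before and after 10 min UV illumination.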

[7] = tested on: Leishmania infantum amastigote forms; experiment: In vitro activity on amastigote; assay type: cell-based; details: for Selectivity index Amastigote forms: L. infantum, IC50 macrophages toxicity/IC50 activity; for IC50: Leishmania infantum, read-out: Activity IC50 Amastigote forms
[8] = tested on: Leishmania donovani amastigote forms; experiment: In vitro activity on amastigote; assay type: cell-based; details: for Selectivity index Amastigote forms: L. donovani, IC50 macrophages toxicity/IC50 activity; for IC50: Leishmania donovani, read-out: Activity IC50 Amastigote forms
Outline: as §2

[9] = tested on: Trypanosoma cruzi SN3 trypomastigote forms; experiment: Trypomastigote activity, T. cruzi SN3; assay type: cell-based; details: for Selectivity index Trypomastigote forms: T. cruzi SN3, IC50 Vero cell toxicity/IC50 activity; for IC50: Trypanosoma cruzi, read-out: Activity IC50 Trypomastigote forms
[10] = tested on: Trypanosoma cruzi SN3 amastigote forms; experiment: Amastigote assay, T. cruzi SN3; assay type: cell-based; details: for Selectivity index Amastigote forms: T. cruzi SN3, IC50 Vero cell toxicity/IC50 activity; for IC50: Trypanosoma cruzi, read-out: Activity IC50 Amastigote forms
Outline: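 Vero cells in RPMI + 10% inactivated FBS (37 °C, 5% CO2) were seeded at 1×10^4 cells/well on coverslips for 2 days. They were infected 10:1 with SN3 metacyclic forms, obtained by 12-day culture of epimastigotes at 28 °C in modified Grace's medium (~40% metacyclic). After 24 h, cells were washed and exposed to 6.25–100 µM for 72 h. Giemsa-stained amastigotes were counted; IC50 from four determinations; SI used Vero IC50.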

[11] = Chlorocebus sabaeus, Vero, 72 h
[12] = J774.2 macrophages after 72 h of culture (Table 1)
[13] = Vero cells after 72 h of culture

| Compound | IC50 [1] [µM] | IC50 [2] [µM] | IC50 [3] [µM] | IC50 [4] [µM] | IC50 [5] [µM] | IC50 [7] [µM] | IC50 [8] [µM] | IC50 (J774.2 macrophages; Mus musculus, J774.2, 72 h) [µM] | IC50 (Vero cells; [11]) [µM] | Selectivity index Epimastigote forms [4] | Selectivity index Promastigote forms [1] | Selectivity index Promastigote forms [2] | Selectivity index Amastigote forms [5] | Selectivity index Promastigote forms [3] | Selectivity index Amastigote forms [7] | Selectivity index Amastigote forms [8] | also measured |
| --- | --- | --- | --- | --- | --- | --- | --- | --- | --- | --- | --- | --- | --- | --- | --- | --- | --- |
| Glucantime [reference compound] | – | – | – | – | – | – | – | – | – | – | – | – | – | – | – | – | IC50 (J774.2 macrophages; [12]): 15.2 ± 1 µM |
| Clc1ccc(NCCc2c[nH]cn2)nn1 [1 c, N ‐(2‐(1H‐imidazol‐4‐yl)ethyl)‐6‐chloropyridazin‐3‐amine] | 57.4 ± 4.1 | 19.9 ± 1.1 | 28.1 ± 0.4 | 30.5 ± 2.7 | – | – | – | 17.1 ± 1.7 | 39.6 ± 0.9 | 1 (1) | – | 1 (1) | – | 1 (1) | – | – | – |
| c1cnc(NCCCCCn2ccnc2)cn1 [4 d, N ‐(5‐(1H‐imidazol‐1‐yl)pentyl)pyrazin‐2‐amine] | 3.8 ± 0.3 | 5.8 ± 0.3 | 3.7 ± 0.1 | 23.3 ± 0.7 | 4.1 ± 0.3 | 4 ± 0.4 | 1.9 | 22 ± 1.7 | 37.2 ± 1.2 | 2 (2) | 6 | 4 | 5 | 6 | 5 | 11 | – |
| c1ccc2c(NCCc3c[nH]cn3)ncnc2c1 [3 a, N ‐[2‐(1H‐imidazol‐4‐yl)ethyl]‐quinazolin‐4‐amine] | 20.4 ± 2 | 27.7 ± 3 | 29.1 ± 2.3 | 25.9 ± 1.2 | 18.9 ± 1.6 | – | – | 65.2 ± 3.3 | 112 ± 4.8 | 4 | 3 | 2 | 3 | 2 | – | – | Selectivity index Trypomastigote forms [9]: 26; IC50 [9]: 4.3 ± 0.3 µM; Selectivity index Amastigote forms [10]: 17; IC50 [10]: 6.7 ± 0.8 µM |
| N‐ [2‐(1H‐imidazol‐4‐yl)ethylamino]pyrazine [4 a] | – | – | – | – | – | – | – | – | – | – | – | – | – | – | – | – | IC50 (J774.2 macrophages; [12]): 21.9 ± 1.5 µM; IC50 (Vero cells; [13]): 31 ± 2.6 µM |
| c1ccc2[nH]c(CCNc3nnc(NCCc4nc5ccccc5[nH]4)c4ccccc34)nc2c1 [2 a, N 1,N4‐bis[2‐(1H‐benzo[d]imidazol‐2‐yl)ethyl]phthalazine‐1,4‐diamine] | 4.4 ± 0.2 | 19.9 ± 1.4 | 5.8 ± 0.2 | 33.5 ± 1.6 | 4.4 ± 0.3 | – | – | 18.7 ± 1 | 38.7 ± 1.7 | 1 (1) | 4 | 1(1) | 4 | 3 | – | – | – |
| 1‐[3‐(imidazol‐1‐yl)propylamino]pyridazine [1 b] | – | – | – | – | – | – | – | – | – | – | – | – | – | – | – | – | IC50 (J774.2 macrophages; [12]): 18.6 ± 1 µM; IC50 (Vero cells; [13]): 43.6 ± 2.7 µM |
| c1ccc2c(NCCCn3ccnc3)nncc2c1 [1 f, 1‐[3‐(imidazol‐1‐yl)propylamino]phthalazine] | 52 ± 3.6 | 11.1 ± 0.4 | 17.8 ± 1.4 | 102 ± 4.1 | 15 ± 0.9 | 10.7 ± 0.7 | 44.7 ± 5.6 | 211 ± 10.3 | 156 ± 4.6 | 1 | 4 | 19 | 14 | 12 | 20 | 5 | Selectivity index Trypomastigote forms [9]: 4; IC50 [9]: 40.8 ± 3.1 µM; Selectivity index Amastigote forms [10]: 3; IC50 [10]: 44.3 ± 2.7 µM |
| Clc1nnc(NCCc2nc3ccccc3[nH]2)c2ccccc12 [2 b, N‐ [2‐(1H‐benzo[d]imidazol‐2‐yl)ethyl]‐4‐chlorophthalazin‐1‐amine] | 10.7 ± 0.4 | 24.5 ± 2.5 | 6.1 ± 0.5 | 30 ± 0.8 | 5.3 ± 0.4 | – | – | 25.2 ± 1.7 | 35 | 1 (1) | 2 | 1(1) | 5 | 4 | – | – | – |

Further compounds by falling IC50 [4], results first:

| IC50 [1] [µM] | IC50 [2] [µM] | IC50 [3] [µM] | IC50 [4] [µM] | IC50 [5] [µM] | IC50 [7] [µM] | IC50 [8] [µM] | Compound | IC50 (J774.2 macrophages; Mus musculus, J774.2, 72 h) [µM] | IC50 (Vero cells; [11]) [µM] | Selectivity index Epimastigote forms [4] | Selectivity index Promastigote forms [1] | Selectivity index Promastigote forms [2] | Selectivity index Amastigote forms [5] | Selectivity index Promastigote forms [3] | Selectivity index Amastigote forms [7] | Selectivity index Amastigote forms [8] | also measured |
| --- | --- | --- | --- | --- | --- | --- | --- | --- | --- | --- | --- | --- | --- | --- | --- | --- | --- |
| 22.4 ± 1.3 | 18.7 ± 1.4 | 14.7 ± 0.6 | 20.1 ± 1.3 | – | – | – | c1ccc2c(NCCc3cn4ccccc4n3)nnc(NCCc3cn4ccccc4n3)c2c1 [2 c, N 1,N4‐bis(2‐(imidazo[1,2‐a]pyridin‐2‐yl)ethyl)phthalazine‐1,4‐diamine] | 2.4 ± 0.1 | 19.6 ± 0.7 | 1 (1) | – | – | – | – | – | – | – |
| 11.9 ± 0.7 | 21.8 ± 2.3 | 26.6 ± 5.4 | 19.6 ± 0.8 | – | – | – | Clc1nnc(NCCc2cn3ccccc3n2)c2ccccc12 [2 d, 4‐chloro‐N‐(2‐(imidazo[1,2‐a]pyridin‐2‐yl)ethyl)phthalazin‐1‐amine] | 2.4 ± 0.3 | 23.8 ± 2.1 | 1 (1) | – | – | – | – | – | – | – |
| 7.4 ± 0.4 | 9.6 ± 0.8 | 10.7 ± 1.1 | 17.9 ± 1.1 | 7.7 ± 0.5 | 5.8 ± 0.2 | 5.5 ± 0.3 | c1cnc(NCCCCn2ccnc2)cn1 [4 c, N ‐(4‐(1H‐imidazol‐1‐yl)butyl)pyrazin‐2‐amine] | 22.3 ± 2.3 | 29.8 ± 1.6 | 2 (2) | 3 | 2 | 3 | 2 | 4 | 4 | – |
| 9.6 ± 1.3 | 10.2 | 14.5 ± 1.3 | 16.5 ± 0.6 | 8.1 ± 0.4 | 7.4 ± 0.3 | 10.8 ± 1.1 | c1ccc2c(NCCc3c[nH]cn3)nncc2c1 [1 e, 1‐[2‐(1H‐imidazol‐4‐yl)ethylamino]phthalazine] | 63.9 ± 3.6 | 350 ± 7.7 | 21 | 7 | 6 | 8 | 4 | 9 | 6 | Selectivity index Trypomastigote forms [9]: 22; IC50 [9]: 15.9 ± 1.2 µM; Selectivity index Amastigote forms [10]: 24; IC50 [10]: 14.7 ± 1.1 µM |
| – | – | – | 15.8 ± 1.1 | – | – | – | O=C(Cn1ccnc1[N+](=O)[O-])NCc1ccccc1 [BNZ, benznidazole, reference compound] | – | 13.6 ± 0.9 | 0.9 | – | – | – | – | – | – | Selectivity index Trypomastigote forms [9]: 2.2; IC50 [9]: 6.2 ± 0.7 µM; Selectivity index Amastigote forms [10]: 0.6; IC50 [10]: 23.3 ± 4.6 µM |
| 3.6 ± 0.4 | 1.6 ± 0.2 | 1.5 ± 0.2 | 15.7 ± 0.5 | 2.3 ± 0.2 | 2.7 ± 0.1 | 2.5 | c1cnc(NCCCn2ccnc2)cn1 [4 b, N‐(3‐(1H‐imidazol‐1‐yl)propyl)pyrazin‐2‐amine] | 23.8 ± 1.9 | 26.8 ± 0.9 | 2 (2) | 7 | 15 | 10 | 16 | 9 | 9 | extent of inhibition of enzymatic activity [6]: more than 80% |
| 20.6 ± 2.3 | 15.3 ± 0.5 | 13.5 ± 0.3 | 11.8 ± 0.6 | – | – | – | Clc1ccc(NCCCn2ccnc2)nn1 [1 d, N ‐(3‐(1H‐imidazol‐1‐yl)propyl)‐6‐chloropyridazin‐3‐amine] | 19.3 ± 1.1 | 33.2 ± 2.8 | 3 (3) | 1 (1) | 1 (1) | – | 1 | – | – | – |
